Measurements taken from ChEMBL document CHEMBL4152234, “Aminobenzothiazole derivatives stabilize the thermolabile p53 cancer mutant Y220C and show anticancer activity in p53-Y220C cell lines” (Eur J Med Chem, 2018).
Activity calls are given as the source filed them. The calls are words filed in the database; no cut-off is given here.

Key:
Format in all cases: cell-based
[1] = tested on: Cellular tumor antigen p53 (Homo sapiens), P04637 [Y220C]; test: Activation of p53 Y220C mutant in human NUGC3 cells assessed as change in CCNB1 mRNA level at 60 uM after 18 hrs by RT-PCR method relative to control
Summary of the method: (§1)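 p53 signalling qPCR array covering 84 genes. Cells were exposed for 18 h, with 0.5% DMSO in both compound and control samples. Total RNA was extracted and purified. Fold-changes were calculated by ΔΔCt using β2-microglobulin (B2M) as the housekeeping gene. Two independent biological replicates were run per cell line.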

[2] = target: T1, Cellular tumor antigen p53 (Homo sapiens, UniProt P04637); test: Activation of p53 in human NUGC4 cells assessed as change in E2F1 mRNA level at 60 uM after 18 hrs by RT-PCR method relative to control; settings: read-out: FC
Summary of the method: (§2)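 p53 signaling qPCR array of 84 p53-pathway genes. Cells were treated in 6-well plates for 18 h with 0.5% DMSO in compound and control samples. Total RNA was extracted and fold-changes were obtained by the ΔΔCt method against untreated control, with β2-microglobulin (B2M) as housekeeping gene. Two independent biological replicates per cell line.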

[3] = tested on: Cellular tumor antigen p53 (Homo sapiens), P04637 [Y220C]; test: Activation of p53 Y220C mutant in human NUGC3 cells assessed as change in IGF1R mRNA level at 60 uM after 18 hrs by RT-PCR method relative to control; summary of the method: as §1
[4] = target: T1, Cellular tumor antigen p53; test: Activation of p53 in human NUGC4 cells assessed as change in CRADD mRNA level at 60 uM after 18 hrs by RT-PCR method relative to control; settings: read-out: FC; summary of the method: as §2
[5] = target: T1, Cellular tumor antigen p53; test: Activation of p53 in human NUGC4 cells assessed as change in TP63 mRNA level at 60 uM after 18 hrs by RT-PCR method relative to control; settings: read-out: FC
[6] = tested on: Cellular tumor antigen p53 (Homo sapiens), P04637 [Y220C]; test: Activation of p53 Y220C mutant in human NUGC3 cells assessed as change in BRCA1 mRNA level at 60 uM after 18 hrs by RT-PCR method relative to control; summary of the method: as §1
[7] = tested on: Cellular tumor antigen p53 (Homo sapiens), P04637 [Y220C]; test: Activation of p53 Y220C mutant in human NUGC3 cells assessed as change in CDK1 mRNA level at 60 uM after 18 hrs by RT-PCR method relative to control; summary of the method: as §1
[8] = target: T1, Cellular tumor antigen p53; test: Activation of p53 in human NUGC4 cells assessed as change in BID mRNA level at 60 uM after 18 hrs by RT-PCR method relative to control; settings: read-out: FC
Summary of the method: (§3)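 p53 signalling qPCR array covering 84 p53 pathway genes. Cells were exposed for 18 h, and compound and control wells both held 0.5% DMSO. Total RNA was extracted and purified. Fold-changes were calculated by the ΔΔCt method against the untreated sample, with β2-microglobulin (B2M) as the housekeeping gene. Each cell line was run in two independent biological replicates.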

[9] = tested on: Cellular tumor antigen p53 (Homo sapiens), P04637 [Y220C]; test: Activation of p53 Y220C mutant in human NUGC3 cells assessed as change in CCNH mRNA level at 60 uM after 18 hrs by RT-PCR method relative to control; summary of the method: as §1
[10] = tested on: Cellular tumor antigen p53 (Homo sapiens), P04637 [Y220C]; test: Activation of p53 Y220C mutant in human NUGC3 cells assessed as change in TP73 mRNA level at 60 uM after 18 hrs by RT-PCR method relative to control; summary of the method: as §3
[11] = tested on: Cellular tumor antigen p53 (Homo sapiens), P04637 [Y220C]; test: Activation of p53 Y220C mutant in human NUGC3 cells assessed as change in FASLG mRNA level at 60 uM after 18 hrs by RT-PCR method relative to control; summary of the method: as §1
[12] = target: T1, Cellular tumor antigen p53; test: Activation of p53 in human NUGC4 cells assessed as change in ATM mRNA level at 60 uM after 18 hrs by RT-PCR method relative to control; settings: read-out: FC; summary of the method: as §3
[13] = tested on: Cellular tumor antigen p53 (Homo sapiens), P04637 [Y220C]; test: Activation of p53 Y220C mutant in human NUGC3 cells assessed as change in STAT1 mRNA level at 60 uM after 18 hrs by RT-PCR method relative to control; summary of the method: as §3
[14] = tested on: Cellular tumor antigen p53 (Homo sapiens), P04637 [Y220C]; test: Activation of p53 Y220C mutant in human NUGC3 cells assessed as change in PRC1 mRNA level at 60 uM after 18 hrs by RT-PCR method relative to control; summary of the method: as §3
[15] = tested on: Cellular tumor antigen p53 (Homo sapiens), P04637 [Y220C]; test: Activation of p53 Y220C mutant in human NUGC3 cells assessed as change in MCL1 mRNA level at 60 uM after 18 hrs by RT-PCR method relative to control; summary of the method: as §3
[16] = tested on: Cellular tumor antigen p53 (Homo sapiens), P04637 [Y220C]; test: Activation of p53 Y220C mutant in human NUGC3 cells assessed as change in CHEK1 mRNA level at 60 uM after 18 hrs by RT-PCR method relative to control; summary of the method: as §1
[17] = target: T1, Cellular tumor antigen p53; test: Activation of p53 in human NUGC4 cells assessed as change in PPM1D mRNA level at 60 uM after 18 hrs by RT-PCR method relative to control; settings: read-out: FC
[18] = tested on: Cellular tumor antigen p53 (Homo sapiens), P04637 [Y220C]; test: Activation of p53 Y220C mutant in human NUGC3 cells assessed as change in GADD45A mRNA level at 60 uM after 18 hrs by RT-PCR method relative to control; summary of the method: as §1
[19] = tested on: Cellular tumor antigen p53 (Homo sapiens), P04637 [Y220C]; test: Activation of p53 Y220C mutant in human HuH7 cells assessed as increase in Bax mRNA level at 30 uM after 18 hrs by RT-PCR method
Summary of the method: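 Real-time PCR. Cells were treated for 18 h, with 0.5% DMSO in both compound and control samples. Relative mRNA levels were quantified by the ΔΔCt method as fold-change against the untreated sample. Each sample was measured in triplicate, and data are given as mean ± SEM with an unpaired t-test.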

[20] = target: T1, Cellular tumor antigen p53; test: Activation of p53 in human NUGC4 cells assessed as change in EGFR mRNA level at 60 uM after 18 hrs by RT-PCR method relative to control; settings: read-out: FC; summary of the method: as §2
[21] = target: T1, Cellular tumor antigen p53; test: Activation of p53 in human NUGC4 cells assessed as change in MDM2 mRNA level at 60 uM after 18 hrs by RT-PCR method relative to control; settings: read-out: FC; summary of the method: as §2
[22] = target: T1, Cellular tumor antigen p53; test: Activation of p53 in human NUGC4 cells assessed as change in CASP2 mRNA level at 60 uM after 18 hrs by RT-PCR method relative to control; settings: read-out: FC; summary of the method: as §2
[23] = tested on: Cellular tumor antigen p53 (Homo sapiens), P04637 [Y220C]; test: Activation of p53 Y220C mutant in human NUGC3 cells assessed as change in TP53AIP1 mRNA level at 60 uM after 18 hrs by RT-PCR method relative to control; summary of the method: as §3
[24] = tested on: Cellular tumor antigen p53 (Homo sapiens), P04637 [Y220C]; test: Activation of p53 Y220C mutant in human NUGC3 cells assessed as change in FADD mRNA level at 60 uM after 18 hrs by RT-PCR method relative to control; summary of the method: as §1
[25] = target: T1, Cellular tumor antigen p53; test: Activation of p53 in human NUGC4 cells assessed as change in CDK4 mRNA level at 60 uM after 18 hrs by RT-PCR method relative to control; settings: read-out: FC; summary of the method: as §2
[26] = tested on: Cellular tumor antigen p53 (Homo sapiens), P04637 [Y220C]; test: Activation of p53 Y220C mutant in human NUGC3 cells assessed as change in SIRT1 mRNA level at 60 uM after 18 hrs by RT-PCR method relative to control; summary of the method: as §3
[27] = tested on: Cellular tumor antigen p53 (Homo sapiens), P04637 [Y220C]; test: Activation of p53 Y220C mutant in human NUGC3 cells assessed as change in KAT2B mRNA level at 60 uM after 18 hrs by RT-PCR method relative to control; summary of the method: as §3

Work on CCNC(=O)c1c(O)c(I)c(-n2cccc2)c2sc(N(CC)CC)nc12 yielded a fold change (FC) [1] of 1.1, a fold induction at 60 µM [2] of 0.5 and a fold change (FC) [3] of 1.8. The fold induction at 60 µM [4] was 0.8, the fold induction at 60 µM [5] was 0.5 and the fold change (FC) [6] was 0.6. The fold change (FC) [7] was 1.5, the fold induction at 60 µM [8] was 0.7 and the fold change (FC) [9] was 1.4. The fold change (FC) [10] was 1.2, the fold change (FC) [11] was 1.1 and the fold induction at 60 µM [12] was 1. The fold change (FC) [13] was 0.8, the fold change (FC) [14] was 1.1 and the fold change (FC) [15] was 1.7. For the same compound, the fold change (FC) [16] was 1.2, the fold induction at 60 µM [17] was 0.9 and the fold change (FC) [18] was 2.2. The Activity [19] was “Active”, the fold induction at 60 µM [20] was 1 and the fold induction at 60 µM [21] was 0.8. It also gave a fold induction at 60 µM [22] of 0.7, a fold change (FC) [23] of 1.5 and a fold change (FC) [24] of 0.4. For the same compound, the fold induction at 60 µM [25] was 0.8, the fold change (FC) [26] was 1.7 and the fold change (FC) [27] was 0.8.
